Source: PubChem BioAssay (several laboratories)
Compounds with a hit are over-represented: about 6.1% of the library has one in this group of screens.
hDAT+cocaine: human DAT dopamine uptake with cocaine, either direction. LLC-PK1 hDAT cells, [14C]-dopamine uptake with cocaine IC80; actives deviate in either direction. AID 449768. 110,000 compounds, 1.3% hits. B-score at 10 µM;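 active = Z score or B-score, a plate-position-corrected score, falls beyond the plate's 99.7% confidence bounds, in either direction; inactive = both scores lie inside the 99.7% bounds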;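 note: scored against the spread of the other compound wells on the same plate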
Target sequence (Q01959 whole entry, looked up): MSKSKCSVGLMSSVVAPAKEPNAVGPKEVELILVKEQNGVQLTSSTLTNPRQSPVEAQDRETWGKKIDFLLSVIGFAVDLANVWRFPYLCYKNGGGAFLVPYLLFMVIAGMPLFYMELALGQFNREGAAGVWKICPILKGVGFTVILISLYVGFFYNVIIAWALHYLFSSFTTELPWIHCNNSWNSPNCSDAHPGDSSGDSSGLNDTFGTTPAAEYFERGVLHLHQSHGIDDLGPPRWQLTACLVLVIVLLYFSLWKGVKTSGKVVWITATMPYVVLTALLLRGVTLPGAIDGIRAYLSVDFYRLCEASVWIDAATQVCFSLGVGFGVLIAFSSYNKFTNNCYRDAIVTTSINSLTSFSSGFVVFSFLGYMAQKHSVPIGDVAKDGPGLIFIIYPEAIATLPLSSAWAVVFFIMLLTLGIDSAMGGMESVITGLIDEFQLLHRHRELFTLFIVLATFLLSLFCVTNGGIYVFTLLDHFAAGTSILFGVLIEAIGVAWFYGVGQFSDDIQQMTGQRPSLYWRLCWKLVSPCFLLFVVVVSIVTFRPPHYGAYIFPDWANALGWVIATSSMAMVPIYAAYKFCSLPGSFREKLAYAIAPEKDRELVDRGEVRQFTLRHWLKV
WT yeast gro inh: growth inhibition of WT yeast, mitochondrial fusion screen; mitochondrial fusion phenotypic screen, WT strain; inhibition, % at 10 µM; 190,000 compounds, 2.1% hits; AID 1362; in the data active = inhibition above about 58%; tested in S. cerevisiae
RAM inhibit: inhibitors of the yeast RAM network; S. cerevisiae dse1pr::URA3 reporter, 5-FOA growth OD615, 2 d; analog-sensitive cbk1-as2 kinase mutant strain; inhibition, % at 50 µM; 190,000 compounds, 1.8% hits;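 active = inhibition above a set limit, 3 SD over mean compound inhibition, cut at about 8.4% in these data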;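 note: 0% = DMSO-only wells with no growth and 100% = 10 µM 1-NA-PP1 full growth; inhibition rescues growth on 5-FOA so higher OD means more RAM inhibition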
Measles CPE: protection of cells from measles virus; Measles virus-infected cells, CPE protection, absorbance; 140,000 compounds, 1.5% hits; protection (pct of control), % at 4 µM; in the data active = protection mostly above about 24%, no sharp cut-off; inactive = mostly below about 26%
BB579 growth dn: reduces growth of yeast BB579 in restrictive medium | 140,000 compounds, 0.51% hits | S. cerevisiae BB579 growth, OD615, 48 h | inhibition, % at 10 µM;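 active = inhibition above a set limit, 3 SD over the mean compound inhibition, cut at about 44% in these data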
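Assay system – yeast BB579 (DeaD) · Dosing – single compound dose of 10 µM, 0.25% DMSO final · Detection – OD615 turbidity measurement · Buffer or medium – CSMM-D restrictive synthetic medium containing dextrose (glucose) · Benchmarks – positive control amphotericin B 10 µg/mL · Incubation – 48 h exposure, 30 °C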
Yeast life ext: yeast lifespan extension; S. cerevisiae growth with nicotinamide, OD615; deaD strain in restrictive glucose medium; inhibition of the nicotinamide effect, % at 10 µM; 130,000 compounds, 0.68% hits; AID 775;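 active = inhibition above a set limit, placed 3 SD over the median of all compounds, cut at about 26% in these data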;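 note: 0% = nicotinamide-treated wells and 100% = cells grown without nicotinamide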
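Test system – modified budding yeast, DeaD strain · Compound – single dose 10 µM compound, 0.25% DMSO · Times – culture preincubation 4 h, compound exposure 48 h, both 30 °C · Detection – optical density (absorbance) at 615 nm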
* hit, by the source's call.

c1ccc(Cc2nnc3sc(-c4ccccn4)nn23)cc1 was read as hDAT+cocaine 0.57, WT yeast gro inh 1, RAM inhibit 0, Measles CPE 62*, BB579 growth dn -27 and Yeast life ext -24.
Screening Nc1c(-c2ccc(Cl)cc2)cnn1-c1cccc([N+](=O)[O-])c1 returned hDAT+cocaine -3*, WT yeast gro inh 10, RAM inhibit 3, Measles CPE 18, BB579 growth dn -18 and Yeast life ext -7.
For O=C(Nc1cccnc1)c1ccc(Cl)c(S(=O)(=O)N2CCc3ccccc32)c1 the results were WT yeast gro inh 60* and RAM inhibit 1.
For O=C(CSc1nnc(Cc2cccs2)n1Cc1ccco1)Nc1cccc(Cl)c1 the results were hDAT+cocaine -0.42, WT yeast gro inh 2, RAM inhibit 3, Measles CPE 27, BB579 growth dn -32 and Yeast life ext -16.
For O=C(CN1CCN(c2ccccc2F)CC1)N1N=CCC1c1ccccc1 (stereo unspecified) the results were WT yeast gro inh 7, RAM inhibit 0, Measles CPE 10, BB579 growth dn -16 and Yeast life ext 8.
Screening COCCSc1ccccc1C(=O)N1CCN(Cc2ccc3c(c2)OCO3)CC1 returned hDAT+cocaine -0.62, WT yeast gro inh -17, RAM inhibit 1, Measles CPE 51*, BB579 growth dn 2 and Yeast life ext -7.
`Cc1cc(CN(C)C(=O)CC2C(=O)NCCN2Cc2c(F)cccc2Cl)n[nH]1` (stereo unspecified) gave WT yeast gro inh 5 and RAM inhibit 0.
c1ccc2c(c1)ncn2CCOCCOCCn1cnc2ccccc21 was read as hDAT+cocaine -0.58, WT yeast gro inh -8, RAM inhibit 2, Measles CPE 15 and BB579 growth dn -10.
`CCOc1c(Br)cc(C2NS(=O)(=O)N=C3CCCCCN32)cc1OC` (stereo unspecified) gave hDAT+cocaine 0.013, WT yeast gro inh 1, RAM inhibit -1, Measles CPE 10, BB579 growth dn -6 and Yeast life ext -6.
CCC(C)NC(=S)Nc1ccc(C(=O)OC)cc1 (stereo unspecified) was read as WT yeast gro inh 6 and RAM inhibit 1.
`COc1cccc(NC(=S)N(Cc2cccc(Br)c2)CC2CCC(C(=O)O)CC2)c1` (stereo unspecified) gave WT yeast gro inh 0 and RAM inhibit 8.
`CC1CCN(c2nncc3ccccc23)CC1` gave hDAT+cocaine 1.5, WT yeast gro inh -7, RAM inhibit 1, Measles CPE 4, BB579 growth dn -23 and Yeast life ext 30*.
`Cc1ccc(Nc2nnc(-c3ccncc3)s2)c(Br)c1` gave WT yeast gro inh 12, RAM inhibit -1, Measles CPE 2, BB579 growth dn -8 and Yeast life ext -9.
`Cc1ccc(Oc2nc3ccccc3n3c(C)nnc23)c(C)c1` gave hDAT+cocaine 0.16, WT yeast gro inh 3, RAM inhibit 0, Measles CPE 14, BB579 growth dn -76 and Yeast life ext 74*.
Screening COCCNC(=O)CC(NS(=O)(=O)c1ccc(C)cc1)c1ccco1 (stereo unspecified) returned hDAT+cocaine -0.71, WT yeast gro inh 73*, RAM inhibit 1, Measles CPE 5, BB579 growth dn -24 and Yeast life ext -12.
Screening Cc1ccc2nc(-c3ccc(NC(=S)NC4CC(C)(C)NC(C)(C)C4)cc3)sc2c1 returned WT yeast gro inh 60* and RAM inhibit 0.
Screening O=C(COc1ccccc1C(=O)O)Nc1ccc(SC(F)F)cc1 returned WT yeast gro inh -1 and RAM inhibit 1.
For Cc1noc(C)c1C(=O)OCC(=O)Nc1ccccc1Oc1ccccc1 the results were hDAT+cocaine -0.58, WT yeast gro inh 59*, RAM inhibit 2, Measles CPE 17, BB579 growth dn -82 and Yeast life ext -5.
`COc1cc(C2N=C(c3ccccc3)NO2)cc(Br)c1O` (stereo unspecified) gave hDAT+cocaine 2.6*, WT yeast gro inh 22, RAM inhibit 2, Measles CPE 13, BB579 growth dn -43 and Yeast life ext -13.
`CCCCNC(=O)c1onc(CSc2ccc(F)c(F)c2)c1C(=O)NCCCC` gave hDAT+cocaine 0.19.
For COc1ccccc1NC(=O)CSc1nnc(C)n1CCc1ccccc1 the results were hDAT+cocaine -7.6*, WT yeast gro inh -20, RAM inhibit -2, Measles CPE 10, BB579 growth dn 1 and Yeast life ext -4.
`COC(=O)c1c(NC(=O)CSc2nnc(C)c(=O)[nH]2)sc(C)c1C` gave WT yeast gro inh 8 and RAM inhibit 3.
Screening O=C(NCc1ccccc1)c1cccc(COc2ccccc2Cl)c1 returned hDAT+cocaine -0.45, WT yeast gro inh -10, RAM inhibit 8.6*, Measles CPE 17, BB579 growth dn -27 and Yeast life ext -12.
Cc1ccc(S(=O)(=O)N2CCC(=O)N(CCOC(=O)Nc3ccc(F)cc3)CC2)cc1 was read as hDAT+cocaine -0.17, WT yeast gro inh 7, RAM inhibit 2, Measles CPE 1, BB579 growth dn 9 and Yeast life ext -4.
Screening O=C(Cc1cccs1)N1CCCC(c2nc3c(nnn3Cc3cccc(Cl)c3)c(=O)[nH]2)C1 (stereo unspecified) returned hDAT+cocaine 2.3*, WT yeast gro inh -6, RAM inhibit 2, Measles CPE 14, BB579 growth dn -48 and Yeast life ext 0.
`CC(=O)Nc1ccc(CN2CCCC(C(=O)c3ccc(C(F)(F)F)cc3)C2)cc1` (stereo unspecified) gave WT yeast gro inh 12 and RAM inhibit -2.
For Cc1ccc(SCc2cn3c(C)csc3n2)cc1 the results were hDAT+cocaine 0.45, WT yeast gro inh 74*, RAM inhibit 1, Measles CPE 7, BB579 growth dn -23 and Yeast life ext -9.
`O=C(CSc1nnc(SCc2ccc(Cl)cc2)s1)N/N=C/c1c(Cl)cccc1Cl` gave WT yeast gro inh 13, RAM inhibit -1, Measles CPE 11, BB579 growth dn -31 and Yeast life ext -5.
For CC1CCCC(NC(=O)c2ccc(CNc3c(N4CCCC4)c(=O)c3=O)cc2)C1C (stereo unspecified) the results were hDAT+cocaine 1.7, WT yeast gro inh 9, RAM inhibit 3, Measles CPE 19, BB579 growth dn -6 and Yeast life ext -6.
For COc1ccc(C(=O)N/C(=C\c2cccc3ccccc23)C(=O)NCCc2c[nH]c3ccccc23)cc1OC the results were hDAT+cocaine 0.12, WT yeast gro inh -66, RAM inhibit 8.8*, Measles CPE 3, BB579 growth dn -76 and Yeast life ext -3.
Screening CCOC(=O)C1=C(C)N=c2s/c(=C3\C(=O)Nc4ccccc43)c(=O)n2C1c1ccc2c(c1)OCO2 (stereo unspecified) returned hDAT+cocaine 0.73, WT yeast gro inh -11, RAM inhibit 10*, Measles CPE 1, BB579 growth dn -26 and Yeast life ext -10.
For CCOc1ccc(NC(=O)CC2CC(C)(C)OC2=O)cc1 (stereo unspecified) the results were hDAT+cocaine 0.3, WT yeast gro inh -14, RAM inhibit 1, Measles CPE -1, BB579 growth dn -21 and Yeast life ext -9.
